The target of series [1] is T1, Vitamin D3 receptor (Mus musculus) (UniProt P48281).
T1 sequence (whole entry): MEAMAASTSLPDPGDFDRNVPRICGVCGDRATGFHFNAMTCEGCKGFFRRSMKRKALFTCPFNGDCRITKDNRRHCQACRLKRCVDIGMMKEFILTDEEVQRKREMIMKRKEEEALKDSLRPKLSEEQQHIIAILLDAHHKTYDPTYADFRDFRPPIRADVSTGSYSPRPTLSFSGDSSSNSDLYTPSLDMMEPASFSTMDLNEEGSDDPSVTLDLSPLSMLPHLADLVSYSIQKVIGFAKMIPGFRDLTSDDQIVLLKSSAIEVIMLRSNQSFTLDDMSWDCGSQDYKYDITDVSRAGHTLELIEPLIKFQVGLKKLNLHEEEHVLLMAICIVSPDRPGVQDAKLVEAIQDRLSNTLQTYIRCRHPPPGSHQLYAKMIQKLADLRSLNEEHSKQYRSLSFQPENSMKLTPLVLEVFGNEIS
The series can be described thus: Activation of VDR in mouse ASZ001 cells assessed as change in Cyp24A1 mRNA expression at 1 uM after 48 hrs by q-PCR analysis relative to control. The class given is cell-based.

Series [2] has as its target T1, Vitamin D3 receptor (Mus musculus). As to the kind of experiment: Activation of VDR in mouse C3H10T1/2 cells assessed as change in Cyp24A1 mRNA expression at 2.5 uM after 24 hrs by q-PCR analysis relative to control. In kind it is cell-based.
The nature of series [3]: Inhibition of Hedgehog signaling pathway in mouse C3H10T1/2 cells assessed as reduction in oxysterol-induced Gli1 mRNA expression after 24 hrs by q-PCR analysis. In kind it is cell-based. The settings on record: C3H 10T1/2, 24 h.
Series [4] can be described thus: Inhibition of Hedgehog signaling pathway in mouse ASZ001 cells assessed as reduction in […] Gli1 mRNA expression after 48 hrs by q-PCR analysis. In kind it is cell-based. The note with it: ASZ001, 48 h.
The species named for series [5] is Mus musculus. As to the kind of experiment: Inhibition of Hedgehog signaling pathway in mouse C3H10T1/2 cells assessed as reduction in oxysterol-induced Gli1 mRNA expression at 2.5 uM after 24 hrs by q-PCR analysis relative to oxysterol alone. The class given is cell-based. In outline:
(§1)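 Gli1 transcription was induced in C3H10T1/2 cells by co-treating with 20(S)-OHC and 22(S)-OHC (5 µM each) plus analogue for 24 h. Gli1 mRNA was quantified by qPCR and expressed as % of the oxysterol-only control (set to 100%). Data are mean ± SEM of at least two separate experiments run in triplicate.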

The next series concerns the target T2, Vitamin D3 receptor (Mus musculus, UniProt P48281).
T2 sequence (P48281 whole entry): T1 sequence (whole entry)
The series can be described thus: Activation of VDR in mouse ASZ001 cells assessed as change in Cyp24A1 mRNA expression after 48 hrs by q-PCR analysis. In kind it is cell-based. In outline:
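In ASZ001 cells, full dose-response Cyp24A1 mRNA measurement by qPCR was done relative to DMSO control (1.0). EC50 values are mean ± SEM of at least two separate experiments performed in triplicate.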

Series [6] is described as follows: Inhibition of Hedgehog signaling pathway in VDR-deficient mouse C3H10T1/2 cells assessed as reduction in oxysterol-induced Gli1 mRNA expression after 24 hrs by q-PCR analysis. The settings on record: C3H 10T1/2, 24 h.
Series [7] is filed under the species Mus musculus. As to the kind of experiment: Inhibition of Hedgehog signaling pathway in VDR-deficient mouse C3H10T1/2 cells assessed as change in CYP24A1 mRNA expression at 1 uM after 24 hrs by q-PCR analysis. Also noted: scale not given: the % may be the effect or the level left.
The species named for series [8] is Mus musculus. As to the kind of experiment: Inhibition of Hedgehog signaling pathway in Sufu-deficient mouse C3H10T1/2 cells assessed as change in CYP24A1 mRNA expression at 1 uM after 24 hrs by q-PCR analysis. More on the design: scale not given: the % may be the effect or the level left.
For series [9], the species on record is Mus musculus. The series can be described thus: Inhibition of Hedgehog signaling pathway in VDR-deficient mouse C3H10T1/2 cells assessed as reduction in oxysterol-induced Gli1 mRNA expression at 1 uM after 24 hrs by q-PCR analysis.
Series [10] is filed under the species Mus musculus. The series can be described thus: Inhibition of Hedgehog signaling pathway in Sufu-deficient mouse C3H10T1/2 cells assessed as reduction in oxysterol-induced Gli1 mRNA expression at 1 uM after 24 hrs by q-PCR analysis.
The species named for series [11] is Mus musculus. The series can be described thus: Inhibition of Hedgehog signaling pathway in mouse C3H10T1/2 cells assessed as reduction in oxysterol-induced Gli1 mRNA expression at 1 uM after 24 hrs by q-PCR analysis relative to oxysterol alone. In kind it is cell-based. Also noted: scale not given: the % may be the effect or the level left. In outline:
as §1

The target of series [12] is T1, Vitamin D3 receptor (Mus musculus). As to the kind of experiment: Activation of VDR in mouse C3H10T1/2 cells assessed as change in Cyp24A1 mRNA expression at 5 uM after 24 hrs by q-PCR analysis relative to control. The class given is cell-based.
Series [13] is described as follows: Half life in rat liver homogenates. In kind it is ADME, tissue-based.
In another series the test system is Medulloblastoma cell. The series can be described thus: Antiproliferative activity against medulloblastoma cells derived from conditional patched knockout mouse after 48 hrs by [3H]-thymidine incorporation assay. In kind it is functional. In outline:
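Primary tumour cells from Math1-Cre;Ptc fl/fl medulloblastoma were isolated and cultured in vitro, then incubated with analogue for 48 h in a proliferation assay. GI50 is mean ± SEM of at least two separate experiments performed in triplicate.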
(In general: Uptake of a labelled nucleoside into DNA is a usual measure of proliferation.)

The species named for series [14] is Mus musculus. As to the kind of experiment: Inhibition of Hedgehog signaling pathway in Sufu-deficient mouse C3H10T1/2 cells assessed as reduction in oxysterol-induced Gli1 mRNA expression at 5 uM after 24 hrs by q-PCR analysis.
The species entered for series [15] is Mus musculus. The series can be described thus: Inhibition of Hedgehog signaling pathway in mouse C3H10T1/2 cells assessed as residual oxysterol-induced Gli1 mRNA expression at 5 uM after 24 hrs by q-PCR analysis relative to oxysterol alone.
Series [16] deals with T1, Vitamin D3 receptor (Mus musculus). The series can be described thus: Activation of VDR in mouse ASZ001 cells assessed as change in Cyp24A1 mRNA expression at 2.5 uM after 48 hrs by q-PCR analysis relative to control. In kind it is cell-based.
A short description of series [17]: Clearance in human liver microsomes assessed per mg protein at 1 uM by LC-MS/MS analysis. (In general: Liver microsomes are a subcellular fraction often used to study metabolism.)
The nature of series [18]: Half life in human liver microsomes at 1 uM by LC-MS/MS analysis. The note with it: microsomes.
The nature of series [19]: Kinetic solubility of the compound in pH 4 phosphate buffered saline. In kind it is physicochemical. The settings on record: read-out: Kinetic_solubility. In short, it runs like this:
(§2)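 Kinetic solubility was run in PBS at pH 4.0 and at pH 7.4 under a standard contract protocol. Compound concentration was measured by LC-MS/MS.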

Series [20] in a line: Kinetic solubility of the compound in pH 7.4 phosphate buffered saline. The settings on record: read-out: Kinetic_solubility. In kind it is physicochemical. In short, it runs like this:
as §2

The values that follow come from ChEMBL document CHEMBL4382241, “Synthesis and evaluation of third generation vitamin D3 analogues as inhibitors of Hedgehog signaling” (Eur J Med Chem, 2019).

≈ marks a conversion by molar mass, not a printed value. Calls of active or inactive are those of the source. The rule behind the calls is not given here. Some results are limits rather than exact numbers.

By IC50 is commonly meant the concentration at which inhibition is half-maximal. By EC50 is commonly meant the midpoint of the concentration-response curve. One may read the half-life as how long it takes for the measured level to halve. The term GI50 denotes the concentration that inhibits growth by half.

Turning to `C=C1CC[C@H](O)C/C1=C/C=C1\CCC[C@]2(C)[C@@H]([C@H](C)CCCC(C)(C)O)CC[C@@H]12` [CALCIFEDIOL ANHYDROUS], the Activity in [1] was 11000%; in [2], > 30000%. Also, the concentration for half-maximal inhibition (IC50) in series [3] came out at 400 nM; in [4], 500 nM. In the series filed under Mus musculus [5], the % Gli1 activity amounted to 9.2%. Further, at Vitamin D3 receptor, the EC50 stood at 600 nM.

On to `CCC(CC)(c1ccc(OCC(O)CO)c(C)c1)c1ccc(OCC(O)C(C)(C)C)c(C)c1` (stereo unspecified) [LG-190178], for which the half-maximal inhibitory concentration (IC50) in series [6] is 1900 nM; in series [3], 0.25 nM; in series [4], 0.23 nM. Moreover, the results for the Activity (in [1]; in the series listed under Mus musculus [7]) were 13000% and 250%, respectively. The EC50 at Vitamin D3 receptor came to 7.7 nM.

Take `C=C1/C(=C\C=C2/CCC[C@]3(C)[C@@H]([C@H](C)CCCC(C)(C)O)CC[C@@H]23)C[C@@H](O)C[C@@H]1O` [CALCITRIOL]: the Activity in the series listed under Mus musculus [8] is 590%; in the series filed under Mus musculus [11] it was 30%; in series [1], > 30000%; in series [12] it was > 30000%; in the series listed under Mus musculus [7], 530%. Further, the inhibition entry in the series filed under Mus musculus [9] and in the series listed under Mus musculus [10] was “inactive” in each case. Moreover, the half-life in series [13] is > 120 min. The compound further had a 50% growth inhibitory concentration (GI50) with Medulloblastoma cell of 1400 nM.

For the compound `CS(=O)(=O)c1ccc(C(=O)Nc2ccc(Cl)c(-c3ccccn3)c2)c(Cl)c1` [VISMODEGIB], the inhibition entry in the series filed under Mus musculus [10] was “inactive”. The “Hedgehog inhibition activity call (active/not active)” value in the series listed under Mus musculus [14] was “Active”. Moreover, the concentration for half-maximal inhibition (IC50) in series [3] came to 82 nM; in series [4], 40 nM. Moreover, the % Gli1 activity in the series filed under Mus musculus [15] turned out to be 0.9%.

On to `CC(C)CCC[C@@H](C)[C@H]1CC[C@H]2[C@H](CNc3ccc(O)cc3)CCC[C@]12C`, for which the Activity in series [16] was 5.8%; in [12], 8.9%. The CLH in series [17] was < 3. In addition, in series [18], the half-life at 1 µM was > 231 min. In addition, the half-maximal inhibitory concentration (IC50) in series [3] and in series [4] was 600 nM in each case. For the same compound, the % Gli1 activity in the series listed under Mus musculus [15] was found to be 1.9%. In the series with Medulloblastoma cell, this compound had a GI50 of 2100 nM. Also, the solubility kinetic stood at 0.13 ng/mL (≈ 0.35 nM) in series [19] and 2.7 ng/mL (≈ 7.27 nM) in series [20].
